Laboratory results published in ChEMBL document CHEMBL1135749, “Stereoselective synthesis and antiviral activity of D-2',3'-didehydro-2',3'-dideoxy-2'-fluoro-4'-thionucleosides” (J Med Chem, 2002).

What was measured:
[1] = Ratio of kinetic parameter Kcat to that of binding affinity towards adenosine deaminase KM.
Outline: (§1)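 Calf intestinal mucosa adenosine deaminase (0.15 units) in pH 7.4 phosphate buffer (2 mL) at 25 °C, with substrate at 15-100 µM. Hydrolysis was followed by UV absorbance at 265 nm, and substrate concentration was derived from the absorbance change. Initial rates came from graphical fitting of concentration versus time.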

[2] = target: T1, Adenosine deaminase (Bos taurus) (UniProt P56658); experiment: Kinetic parameter Kcat of compound used as substrate for Adenosine deaminase was evaluated; outline: as §1
T1 sequence (whole entry): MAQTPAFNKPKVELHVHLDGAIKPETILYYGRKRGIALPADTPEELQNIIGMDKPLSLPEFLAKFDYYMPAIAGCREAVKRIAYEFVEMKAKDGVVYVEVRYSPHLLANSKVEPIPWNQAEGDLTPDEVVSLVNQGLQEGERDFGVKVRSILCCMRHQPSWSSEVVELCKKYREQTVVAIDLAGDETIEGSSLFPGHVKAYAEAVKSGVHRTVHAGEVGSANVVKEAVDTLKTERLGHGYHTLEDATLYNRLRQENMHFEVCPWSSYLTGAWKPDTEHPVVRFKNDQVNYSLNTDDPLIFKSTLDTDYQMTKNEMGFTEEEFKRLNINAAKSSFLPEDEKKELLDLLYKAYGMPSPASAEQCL

SMILES	k cat/Km [1] [M⁻¹ s⁻¹]	k cat [2] [s⁻¹]
Nc1ncnc2c1ncn2[C@@H]1S[C@H](CO)C=C1F	50000	0.94
Nc1ncnc2c1ncn2[C@@H]1O[C@H](CO)[C@@H](O)[C@H]1O	3.1e+06	76.4
